Assay results reported in ChEMBL document CHEMBL1127811, “Inhibitors of cholesterol biosynthesis. 2. Hypocholesterolemic and antioxidant activities of benzopyran and tetrahydronaphthalene analogues of the tocotrienols” (J Med Chem, 1994).
Several values for one entry are separate records, joined by “and”; a condition that tells them apart may be missing. Equal entries are not always repeated.

Key:
[1] = target: T1, 3-hydroxy-3-methylglutaryl-coenzyme A reductase (Homo sapiens) (UniProt P04035); test: In vitro suppression of HMG-CoA reductase (HMGR) in Hep G2 cells; type: cell-based; design: concentration or dose not given beside the values; conditions: HepG2, concentration not given here
T1 sequence (whole entry): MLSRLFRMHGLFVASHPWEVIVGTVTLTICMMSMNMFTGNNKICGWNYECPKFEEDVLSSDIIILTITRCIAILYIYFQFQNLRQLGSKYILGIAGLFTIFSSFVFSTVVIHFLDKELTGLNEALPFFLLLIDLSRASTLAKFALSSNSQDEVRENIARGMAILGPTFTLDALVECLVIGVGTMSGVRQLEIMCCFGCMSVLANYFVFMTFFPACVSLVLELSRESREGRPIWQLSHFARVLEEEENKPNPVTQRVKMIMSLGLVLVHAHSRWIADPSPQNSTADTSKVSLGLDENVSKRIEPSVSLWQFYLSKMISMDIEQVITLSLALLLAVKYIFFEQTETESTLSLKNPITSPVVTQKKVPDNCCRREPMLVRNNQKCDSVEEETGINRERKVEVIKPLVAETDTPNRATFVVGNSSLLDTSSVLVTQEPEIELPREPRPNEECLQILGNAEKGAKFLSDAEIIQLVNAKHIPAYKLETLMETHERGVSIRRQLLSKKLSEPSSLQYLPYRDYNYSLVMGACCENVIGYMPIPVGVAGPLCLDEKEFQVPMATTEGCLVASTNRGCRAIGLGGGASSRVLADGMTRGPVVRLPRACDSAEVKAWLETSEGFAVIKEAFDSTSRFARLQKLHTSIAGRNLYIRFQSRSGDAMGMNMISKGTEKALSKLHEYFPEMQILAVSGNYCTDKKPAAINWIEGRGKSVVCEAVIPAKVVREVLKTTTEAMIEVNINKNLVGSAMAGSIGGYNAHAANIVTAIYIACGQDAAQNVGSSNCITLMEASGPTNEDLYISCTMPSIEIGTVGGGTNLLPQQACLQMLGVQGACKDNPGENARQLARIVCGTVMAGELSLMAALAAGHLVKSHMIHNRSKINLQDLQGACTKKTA
Summary of the method: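 HepG2 cells treated 4 h with compound at 10 μM, DMSO vehicle controls. HMG-CoA reductase activity assayed in microsomal fraction isolated at end of incubation. Mean % suppression vs controls, SD ≤ ±10%, n ≥ 8.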

[2] = Oxidation potential assay as cyclic voltametry; not electrochemically active within scan range; type: functional
[3] = tested on: HepG2; test: In vitro inhibition of cholesterol biosynthesis in Hep G2 cells; type: functional, Homo sapiens; design: concentration or dose not given beside the values
Summary of the method: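 HepG2 human hepatoma cells incubated 4 h with compound at 10 μM, DMSO vehicle controls. Mean % inhibition vs controls, SD ≤ ±10%, n ≥ 8.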

[4] = species on record: Gallus gallus; test: Ratio of HDL/total cholesterol value; type: functional
Summary of the method: (§1)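 Six-week-old male chickens fed corn-soybean control diet with test compound at 50 ppm. Birds fasted 36 h, then refed 48 h before sacrifice. Serum total, LDL and HDL cholesterol and triglycerides measured (mg/100 mL), HDL/total ratio computed. Means ± SD, n = 6–12 per group, also as % of control. Significance p < 0.01 within each study.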

[5] = species on record: Gallus gallus; test: (§2) Hypocholesterolemic activity in 6-week old male mormocholesterolemic chickens using experiment 2; type: functional
Summary of the method: (§3)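 Male chickens, 6 weeks old. Test compound mixed at 50 ppm into a corn-soybean control diet; controls get the diet alone. After the feeding period, birds are fasted 36 h and refed 48 h before sacrifice. Serum total, LDL and HDL cholesterol (mg/100 mL) and triglycerides measured; expressed as mean ± SD and percent of control, n = 6–12 per group.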

[6] = species on record: Gallus gallus; test: as §2; type: functional; summary of the method: as §1; remark: listed apart in the source
[7] = Compound oxidation potential using cyclic voltametry; type: ADME
[8] = species on record: Gallus gallus; test: (§4) Hypocholesterolemic activity in 6-week old male mormocholesterolemic chickens using experiment 1; type: functional; summary of the method: as §1
[9] = LDL oxidation assay as spectrophotometric determination of TBARS; type: functional
Summary of the method: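 LDL (0.5 mg/mL protein stock) in saline/20 mM HEPES with drug in ethanol, oxidised by CuSO4 (4 × 10⁻⁴ M stock), 37 °C, 5 h, in duplicate. Stopped with EDTA; TCA/TBA added, boiled 30 min, A535 read. Malonaldehyde equivalents from tetramethoxypropane standard curve. IC50 = concentration inhibiting 50% TBARS vs ethanol controls.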

[10] = species on record: Gallus gallus; test: (§5) Hypocholesterolemic activity in 6-week old male mormocholesterolemic chickens using experiment 3; type: functional; summary of the method: as §3
[11] = species on record: Gallus gallus; test: (§6) Hypocholesterolemic activity in 6-week old male mormocholesterolemic chickens using experiment 4; type: functional; summary of the method: as §3
[12] = species on record: Gallus gallus; test: as §4; type: functional; summary of the method: as §3; remark: listed apart in the source
[13] = species on record: Gallus gallus; test: as §6; type: functional; summary of the method: as §1; remark: listed apart in the source
[14] = species on record: Gallus gallus; test: as §5; type: functional; summary of the method: as §1; remark: listed apart in the source

Row | SMILES | inhibition [1] [%] | Inhibition [3] [%] | Ratio [4] | LDL cholesterol [5] [mg 100ml-1] | HDL cholesterol [6] [mg 100ml-1] | Total cholesterol [6] [mg 100ml-1] | Triglycerides [6] [mg 100ml-1] | Potential [7] | other results
1 | CC(C)=CCC/C(C)=C/CC/C(C)=C/CCC1(C)CCc2ccccc2O1 (stereo not drawn) | 0 | 45 | – | – | – | – | – | – | Potential [2]: Not electrochemically active
2 | CC(C)=CCC/C(C)=C/CC/C(C)=C/CCC1CCc2cc(O)ccc2O1 (stereo not drawn) | – | 71 | 0.73 | 23 | 86 | 118 | 81 | – | –
3 | CC(C)=CCC/C(C)=C/CC/C(C)=C/CCC1(C)CCc2cc(O)ccc2C1 (stereo not drawn) | – | 58 | 0.68 | 28 | 85 | 125 | 86 | 1.48 | –
4 | CC(C)=CCC/C(C)=C/CC/C(C)=C/CCC1(C)CCc2cc(O)c(C)c(C)c2O1 (stereo not drawn) | 61 | 69 | 0.74 and 0.62 and 0.68 | – | – | – | – | 0.94 | HDL cholesterol [8]: 89 mg 100ml-1; Total cholesterol [8]: 121 mg 100ml-1; Triglycerides [8]: 62 mg 100ml-1; IC50 [9]: 1800 nM; LDL cholesterol [10]: 51 mg 100ml-1; LDL cholesterol [11]: 33 mg 100ml-1; LDL cholesterol [12]: 29 mg 100ml-1; HDL cholesterol [13]: 85 mg 100ml-1; Total cholesterol [13]: 125 mg 100ml-1; Triglycerides [13]: 57 mg 100ml-1; HDL cholesterol [14]: 94 mg 100ml-1; Total cholesterol [14]: 151 mg 100ml-1; Triglycerides [14]: 83 mg 100ml-1
